Data taken from BindingDB's records for doi:10.1021/jm970020k (Eli Lilly, 1997).

Columns and labels:
[1] = target: Integrin alpha-IIb/beta-3 (Homo sapiens, UniProt P08514+P05106); assay: Inhibition of the platelet GPIIb-IIIa receptor measured as ability to attenuate ADP-induced (fibrinogen-mediated) platelet aggregation in human platelet-rich plasma (PRP)
Method in brief: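 Functional GPIIb-IIIa assay in human platelet-rich plasma. Aggregation was induced with ADP and depends on fibrinogen.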

[2] = Inhibition ADP-induced (fibrinogen-mediated) platelet aggregation in human platelet-rich plasma (PRP)

Sequence of Integrin alpha-IIb/beta-3 (P05106 27-788 limits assumed): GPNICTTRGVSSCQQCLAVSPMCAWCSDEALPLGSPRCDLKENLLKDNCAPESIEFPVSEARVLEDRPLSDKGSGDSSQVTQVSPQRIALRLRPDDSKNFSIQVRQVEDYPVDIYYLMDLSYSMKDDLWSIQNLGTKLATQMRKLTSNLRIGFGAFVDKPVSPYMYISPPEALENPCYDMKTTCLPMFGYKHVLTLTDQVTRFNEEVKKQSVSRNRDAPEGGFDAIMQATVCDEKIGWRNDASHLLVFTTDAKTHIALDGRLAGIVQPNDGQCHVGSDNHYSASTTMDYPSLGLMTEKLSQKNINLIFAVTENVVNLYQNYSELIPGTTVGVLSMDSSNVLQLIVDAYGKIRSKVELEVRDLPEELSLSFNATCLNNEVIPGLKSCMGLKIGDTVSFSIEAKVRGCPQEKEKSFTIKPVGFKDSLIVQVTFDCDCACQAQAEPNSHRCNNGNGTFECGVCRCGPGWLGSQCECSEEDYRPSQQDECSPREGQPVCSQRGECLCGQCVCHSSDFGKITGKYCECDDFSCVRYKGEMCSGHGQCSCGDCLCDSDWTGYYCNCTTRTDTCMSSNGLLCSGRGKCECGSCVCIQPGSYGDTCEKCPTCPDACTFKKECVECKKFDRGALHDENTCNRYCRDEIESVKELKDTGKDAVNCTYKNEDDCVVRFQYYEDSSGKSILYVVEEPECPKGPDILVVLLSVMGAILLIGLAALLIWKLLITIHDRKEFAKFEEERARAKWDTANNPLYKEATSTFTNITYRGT
Sequence of Integrin alpha-IIb/beta-3 (P08514 32-887 limits assumed): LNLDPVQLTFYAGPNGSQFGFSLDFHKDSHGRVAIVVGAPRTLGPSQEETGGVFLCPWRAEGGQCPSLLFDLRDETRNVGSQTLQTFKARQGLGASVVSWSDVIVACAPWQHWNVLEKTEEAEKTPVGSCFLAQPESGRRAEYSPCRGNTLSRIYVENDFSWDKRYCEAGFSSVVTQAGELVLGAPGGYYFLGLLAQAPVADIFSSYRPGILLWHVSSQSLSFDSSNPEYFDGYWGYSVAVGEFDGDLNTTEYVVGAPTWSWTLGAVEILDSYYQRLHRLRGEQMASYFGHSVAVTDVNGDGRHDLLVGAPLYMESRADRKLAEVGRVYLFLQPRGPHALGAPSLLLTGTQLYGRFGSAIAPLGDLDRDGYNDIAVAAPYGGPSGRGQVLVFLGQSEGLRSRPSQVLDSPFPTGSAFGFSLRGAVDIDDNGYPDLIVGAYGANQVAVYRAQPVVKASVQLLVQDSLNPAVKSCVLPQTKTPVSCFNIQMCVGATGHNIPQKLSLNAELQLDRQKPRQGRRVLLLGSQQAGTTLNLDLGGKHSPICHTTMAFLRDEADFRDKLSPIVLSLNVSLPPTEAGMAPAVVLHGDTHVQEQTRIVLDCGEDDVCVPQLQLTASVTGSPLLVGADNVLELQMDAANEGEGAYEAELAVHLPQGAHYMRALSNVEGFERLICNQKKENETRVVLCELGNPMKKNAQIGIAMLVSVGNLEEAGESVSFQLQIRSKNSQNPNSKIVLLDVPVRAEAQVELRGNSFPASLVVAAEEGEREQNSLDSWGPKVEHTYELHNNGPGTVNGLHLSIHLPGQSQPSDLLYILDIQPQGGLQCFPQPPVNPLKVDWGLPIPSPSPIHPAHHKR
Sequence of Integrin alpha-IIb/beta-3 (P08514 891-1039 limits assumed): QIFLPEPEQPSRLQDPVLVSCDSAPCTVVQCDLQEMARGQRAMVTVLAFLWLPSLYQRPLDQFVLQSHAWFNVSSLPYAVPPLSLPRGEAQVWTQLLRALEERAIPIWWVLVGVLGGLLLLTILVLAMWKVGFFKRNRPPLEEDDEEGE

Structure (SMILES) | IC50 [1] [µM] | IC50 [2] [µM]
N=C(N)c1ccc2sc(C(=O)NCCCCCCC(=O)O)cc2c1 [7-[(5-Carbamimidoyl-benzo[b]thiophene-2-carbonyl)-amino]-heptanoic acid] | 7.3 | –
CC(CCCCNC(=O)c1cc2cc(C(=N)N)ccc2[nH]1)CC(=O)O (stereo unspecified) [7-[(5-Carbamimidoyl-1H-indole-2-carbonyl)-amino]-3-methyl-heptanoic acid] | 2.8 | –
N=C(N)c1ccc2[nH]c(C(=O)NCCC(=O)NCCC(=O)O)cc2c1 [3-{3-[(5-Carbamimidoyl-1H-indole-2-carbonyl)-amino]-propionylamino}-propionic acid] | 3.6 | –
C#C[C@H](CC(=O)O)NC(=O)CCC(=O)Nc1ccc(C(=N)N)cc1 [(S)-3-[3-(4-Carbamimidoyl-phenylcarbamoyl)-propionylamino]-pent-4-ynoic acid] | – | 0.035
CCC(CCCCNC(=O)c1cc2cc(C(=N)N)ccc2[nH]1)CC(=O)O (stereo unspecified) [7-[(5-Carbamimidoyl-1H-indole-2-carbonyl)-amino]-3-ethyl-heptanoic acid] | 5.2 | –
N=C(N)c1ccc2[nH]c(C(=O)NCCCCCC(=O)O)cc2c1 [6-[(5-Carbamimidoyl-1H-indole-2-carbonyl)-amino]-hexanoic acid] | > 100 | –
N=C(N)c1ccc2[nH]c(C(=O)NCCCC(=O)NCC(=O)O)cc2c1 [{4-[(5-Carbamimidoyl-1H-indole-2-carbonyl)-amino]-butyrylamino}-acetic acid] | 32 | –
N=C(N)c1ccc2c(C(=O)NCCCCCCC(=O)O)c[nH]c2c1 [7-[(6-Carbamimidoyl-1H-indole-3-carbonyl)-amino]-heptanoic acid] | 0.65 | –
N=C(N)c1ccc2oc(C(=O)NCCCCCC(=O)O)cc2c1 [6-[(5-Carbamimidoyl-benzofuran-2-carbonyl)-amino]-hexanoic acid] | 16 | –
N=C(N)c1ccc2cc(C(=O)NCCCCCCC(=O)O)[nH]c2c1 [7-[(6-Carbamimidoyl-1H-indole-2-carbonyl)-amino]-heptanoic acid] | 1.3 | –
CCCCCCC(CCCCNC(=O)c1cc2cc(C(=N)N)ccc2[nH]1)CC(=O)O (stereo unspecified) [3-{4-[(5-Carbamimidoyl-1H-indole-2-carbonyl)-amino]-butyl}-nonanoic acid] | 59 | –
CCCCC(CCCCNC(=O)c1cc2cc(C(=N)N)ccc2[nH]1)CC(=O)O (stereo unspecified) [3-Butyl-7-[(5-carbamimidoyl-1H-indole-2-carbonyl)-amino]-heptanoic acid] | 25.3 | –
N=C(N)c1ccc2oc(C(=O)NCCCCCCCC(=O)O)cc2c1 [8-[(5-Carbamimidoyl-benzofuran-2-carbonyl)-amino]-octanoic acid] | – | 26.7
Cc1c(C(=O)NCCCCCCC(=O)O)[nH]c2ccc(C(=N)N)cc12 [7-[(5-Carbamimidoyl-3-methyl-1H-indole-2-carbonyl)-amino]-heptanoic acid] | 4.1 | –
N=C(N)c1ccc2[nH]c(C(=O)NCc3ccc(CC(=O)O)cc3)cc2c1 [(4-{[(5-Carbamimidoyl-1H-indole-2-carbonyl)-amino]-methyl}-phenyl)-acetic acid] | 47 | –
N=C(N)c1ccc2[nH]c(C(=O)NCC(=O)NCCCC(=O)O)cc2c1 [4-{2-[(5-Carbamimidoyl-1H-indole-2-carbonyl)-amino]-acetylamino}-butyric acid] | 50 | –
CCC(CCCCCNC(=O)c1cc2cc(C(=N)N)ccc2[nH]1)C(=O)O (stereo unspecified) [7-[(5-Carbamimidoyl-1H-indole-2-carbonyl)-amino]-2-ethyl-heptanoic acid] | > 100 | –
N=C(N)c1ccc2oc(C(=O)NCCCCCCC(=O)O)cc2c1 [7-[(5-Carbamimidoyl-benzofuran-2-carbonyl)-amino]-heptanoic acid] | 0.27 | –
N=C(N)c1cccc(NCC(=O)NCCCCCCC(=O)O)c1 [7-[2-(3-Carbamimidoyl-phenylamino)-acetylamino]-heptanoic acid] | > 100 | –

More lines, now with the values ahead:

IC50 [1] [µM] | IC50 [2] [µM] | Structure (SMILES)
3 | – | CN(CCCCCCC(=O)O)C(=O)c1cc2cc(C(=N)N)ccc2[nH]1 [7-[(5-Carbamimidoyl-1H-indole-2-carbonyl)-methyl-amino]-heptanoic acid]
7.5 | – | Cn1c(C(=O)NCCCCCCC(=O)O)cc2cc(C(=N)N)ccc21 [7-[(5-Carbamimidoyl-1-methyl-1H-indole-2-carbonyl)-amino]-heptanoic acid]
– | 21 | N=C(N)c1ccc2c(c1)cc(C(=O)NCCCCCCC(=O)O)n2Cc1ccccc1 [7-[(1-Benzyl-5-carbamimidoyl-1H-indole-2-carbonyl)-amino]-heptanoic acid]
3.4 | – | N=C(N)c1ccc2c(c1)CC(C(=O)NCCCCCCC(=O)O)O2 (stereo unspecified) [7-[(5-Carbamimidoyl-2,3-dihydro-benzofuran-2-carbonyl)-amino]-heptanoic acid]
4.9 | – | N=C(N)c1ccc2[nH]c(C(=O)NCCCCC(CC(=O)O)c3ccccc3)cc2c1 (stereo unspecified) [7-[(5-Carbamimidoyl-1H-indole-2-carbonyl)-amino]-3-phenyl-heptanoic acid]
7.2 | – | N=C(N)c1ccc2cc(C(=O)NCCCCCCC(=O)O)oc2c1 [7-[(6-Carbamimidoyl-benzofuran-2-carbonyl)-amino]-heptanoic acid]
0.14 | – | N=C(N)c1ccc2c(C(=O)NCCCCCCC(=O)O)[nH]nc2c1 [7-[(6-Carbamimidoyl-1H-indazole-3-carbonyl)-amino]-heptanoic acid]
67 | – | N=C(N)c1ccc(NCC(=O)NCCCCCCC(=O)O)cc1 [7-[2-(4-Carbamimidoyl-phenylamino)-acetylamino]-heptanoic acid]
2.8 | – | N=C(N)c1ccc2[nH]c(C(=O)NCCCCCCC(=O)O)cc2c1 [7-[(5-Carbamimidoyl-1H-indole-2-carbonyl)-amino]-heptanoic acid]
43.7 | – | CC(CCCCCNC(=O)c1cc2cc(C(=N)N)ccc2[nH]1)C(=O)O (stereo unspecified) [7-[(5-Carbamimidoyl-1H-indole-2-carbonyl)-amino]-2-methyl-heptanoic acid]
39 | – | N=C(N)c1ccc2[nH]c(C(=O)NCc3ccc(CCC(=O)O)cc3)cc2c1 [3-(4-{[(5-Carbamimidoyl-1H-indole-2-carbonyl)-amino]-methyl}-phenyl)-propionic acid]
2.6 | – | N=C(N)c1ccc(OCC(=O)NCCCCCCC(=O)O)cc1 [7-[2-(4-Carbamimidoyl-phenoxy)-acetylamino]-heptanoic acid]
